Source: PubChem BioAssay
UBC13 polyUb: inhibitors of human UBC13 polyubiquitin chain formation. P61088. TR-FRET. inhibition, % at 20 µM. hit rate 0.47% among 330,000. AID 485273; in the data active = inhibition above about 45%, passing the limit was not always enough
SENP6 block: blocks the human protease SENP6. Recombinant SENP6 catalytic domain, aminoluciferin luminescence. inhibition, % at 10 µM. hit rate 1.8% among 330,000;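 active = inhibition above about 50% at the single tested dose, limit read from the data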;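 also: plate controls were DMSO wells with enzyme for no effect and DMSO wells lacking enzyme for full effect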
Apaf-1 inh: blocks human Apaf-1 apoptosome activity. O14727. reconstituted apoptosome caspase-3 activity, DEVD-Rh110 fluorescence. inhibition, % at 20 µM. hit rate 0.71% among 330,000; active = inhibition of at least 40% at 20 µM;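 also: plate controls were DMSO wells for no effect and DEVD-CHO caspase inhibitor wells for full effect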
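System – cell-free apoptosome with Apaf-1, procaspase-3 and caspase-9 · Buffer or medium – pH 7.5 Hepes buffer with CHAPS, BSA, DTT · Also added – cytochrome c with DEVD-Rh110 · Times – 30 min compound preincubation, 50 min activation, room temperature · Technique – Rh110 fluorescence intensity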
SENP8 block-1: blocks human SENP8 cleavage of Nedd8 substrate; AID 602440; Q96LD8; recombinant SENP8, Nedd8 substrate fluorescence; hit rate 0.64% among 360,000; inhibition, % at 20 µM; in the data active = inhibition mostly above about 40%, no sharp cut-off; inactive = mostly below about 27%
SENP7 inh: SENP7 protease inhibition. Q9BQF6. hit rate 1.5% among 330,000. inhibition, % at 5 µM. recombinant SENP7, Z-RLRGG-aminoluciferin luminescence, 40 min;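 active = inhibition above about 50% at the single test dose, limit read from the data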;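 also: plate controls were DMSO with enzyme for no effect and no enzyme buffer wells for full effect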
Target sequence (Q9BQF6 706-1050 limits assumed): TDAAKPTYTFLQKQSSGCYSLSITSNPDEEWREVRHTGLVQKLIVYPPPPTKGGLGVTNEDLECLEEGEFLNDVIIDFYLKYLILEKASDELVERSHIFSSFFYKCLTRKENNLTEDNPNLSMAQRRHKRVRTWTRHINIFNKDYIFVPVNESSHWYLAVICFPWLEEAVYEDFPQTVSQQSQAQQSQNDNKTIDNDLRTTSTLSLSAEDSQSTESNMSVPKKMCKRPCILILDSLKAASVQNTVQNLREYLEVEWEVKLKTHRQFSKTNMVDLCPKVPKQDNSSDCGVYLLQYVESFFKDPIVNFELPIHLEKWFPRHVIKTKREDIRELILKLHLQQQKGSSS
SENP8 block-2: blocks the human protease SENP8 | inhibition, % at 10 µM | hit rate 1.2% among 330,000 | AID 2540 | Q96LD8 | purified SENP8, Z-RLRGG-aminoluciferin cleavage, luminescence; in the data active = inhibition above about 50%
SENP8 confirm: confirmation of human SENP8 protease inhibitors; inhibition, % at 12.5 µM; Recombinant SENP8, Z-RLRGG-aminoluciferin luminescence, 60 min; AID 488912; hit rate 40% among 6,200; shares compounds with SENP7 inh;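 active = mean inhibition across replicates above about 50%, limit read from the data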
SENP6 confirm: human SENP6 inhibition, confirmed | recombinant SENP6, Z-RLRGG-aminoluciferin luminescence | hit rate 58% among 6,200 | shares compounds with SENP7 inh | inhibition, % at 12.5 µM
SENP7 confirm: human SENP7 inhibition, confirmed; shares compounds with SENP7 inh; inhibition, % at 12.5 µM; hit rate 69% among 6,200; recombinant SENP7, Z-RLRGG-aminoluciferin luminescence, 40 min
Casp3 SENP sel: selectivity test for SENP inhibitors: human caspase-3 inhibition; hit rate 60% among 6,200; AID 488918; inhibition, % at 12.5 µM; shares compounds with SENP7 inh; purified caspase-3, Z-DEVD-aminoluciferin luminescence, 60 min;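 active = mean inhibition above about 50%, limit read from the data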;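 also: plate controls were enzyme with DMSO for no effect and wells without caspase-3 for full effect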
Target sequence (P42574 28-227 limits assumed): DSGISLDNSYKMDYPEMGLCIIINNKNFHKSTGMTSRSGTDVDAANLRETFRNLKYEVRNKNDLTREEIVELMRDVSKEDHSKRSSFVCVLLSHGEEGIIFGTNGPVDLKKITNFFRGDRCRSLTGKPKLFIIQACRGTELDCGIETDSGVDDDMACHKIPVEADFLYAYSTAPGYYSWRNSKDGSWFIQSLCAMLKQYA
Luc interf: luminescence interference (SENP counter-screen) | inhibition, % at 12.5 µM | AID 488919 | hit rate 39% among 6,200 | Pre-incubated SENP8/Z-RLRGG-aminoluciferin, luciferase luminescence interference | shares compounds with SENP7 inh;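 active = mean inhibition above about 50% when retested at one dose, limit read from the data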;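 also: plate controls were DMSO wells with completed reaction for no effect and substrate without enzyme for full effect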
Active calls of the source: *. Compounds with a hit are over-represented: about 3.1% of the library has one in this group of screens.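 The calls were made as follows, unless noted: active = mean inhibition above about 50% in the one-dose retest (limit read from the data); inactive = the rest.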

What do the screens show for `Cn1sc(NC(=O)c2ccc(Cl)cc2)nc1=O`?
UBC13 polyUb: -3; SENP6 block: -7; Apaf-1 inh: 11; SENP8 block-1: 18; SENP7 inh: 81*; SENP8 block-2: 67*; SENP8 confirm: 49; SENP6 confirm: 37; SENP7 confirm: 69*; Casp3 SENP sel: 53*; Luc interf: 52*

Results for Clc1ccc(OCc2nn3c(-c4ccccc4)nnc3s2)c(Cl)c1 ?
UBC13 polyUb: 2; SENP6 block: 0; Apaf-1 inh: -14; SENP8 block-1: 8; SENP7 inh: 5; SENP8 block-2: 5

What do the screens show for `COc1ccccc1NC(=O)C(=O)c1cn(CC(=O)N2CCOCC2)c2ccccc12`?
UBC13 polyUb: 2; SENP6 block: 52*; Apaf-1 inh: 3; SENP8 block-1: 13; SENP7 inh: 56*; SENP8 block-2: 47; SENP8 confirm: 9; SENP6 confirm: 40; SENP7 confirm: 17; Casp3 SENP sel: 10; Luc interf: 2

What do the screens show for `O=S1(=O)C[C@H](N2CCOCC2)[C@@H](COCc2ccccc2)N1`?
SENP8 block-1: 20

What do the screens show for `O=C(Oc1cccc(-c2cnc3ccccc3n2)c1)c1ccco1`?
UBC13 polyUb: -8; SENP6 block: 60*; Apaf-1 inh: 14; SENP8 block-1: -17; SENP7 inh: 52*; SENP8 block-2: 59*; SENP8 confirm: 18; SENP6 confirm: 45; SENP7 confirm: 76*; Casp3 SENP sel: 61*; Luc interf: 13

What do the screens show for `O=C(O)/C=C/C(=O)Nc1cccc2cccnc12`?
UBC13 polyUb: -4; SENP6 block: 6; Apaf-1 inh: 5; SENP8 block-1: 10; SENP7 inh: 1; SENP8 block-2: -5

What do the screens show for `COc1ccc([C@H]2C[C@H](O)[C@@H](n3cc(-c4ccc(F)cc4)nn3)CN2C(=O)c2cccs2)cc1`?
SENP8 block-1: -4

How did Clc1ccc2nc(N3CCCCC3)[nH]c2c1 do in these assays?
UBC13 polyUb: 11; SENP6 block: 59*; Apaf-1 inh: -1; SENP8 block-1: 13; SENP7 inh: 52*; SENP8 block-2: 27; SENP8 confirm: 48; SENP6 confirm: 47; SENP7 confirm: 80*; Casp3 SENP sel: 72*; Luc interf: 59*

Results for CC(=O)Nc1c(C(=O)Nc2ccc3c(c2)OCO3)oc2ccccc12 ?
UBC13 polyUb: -1; SENP6 block: 9; Apaf-1 inh: 6; SENP8 block-1: -10; SENP7 inh: -7; SENP8 block-2: -10

Results for COC(=O)[C@]12CCCCC=C1N(CCC1=CCCCC1)C(=O)[C@H](CC(=O)N1CCN(C(=O)c3ccco3)CC1)C2 ?
SENP8 block-1: 13

How did O=C1[C@@H](c2ccccc2)CC[C@@H]2C=CC[C@H]3CCN1[C@@H]32 do in these assays?
SENP8 block-1: -17

What do the screens show for `CN(C)c1ccc(/C=C2\CCCCC2=O)cc1`?
UBC13 polyUb: 1; SENP6 block: 62*; Apaf-1 inh: 0; SENP8 block-1: -24; SENP7 inh: 63*; SENP8 block-2: 48; SENP8 confirm: 46; SENP6 confirm: 62*; SENP7 confirm: 81*; Casp3 SENP sel: 60*; Luc interf: 29

How did O=C(O)CCCN1C(=O)/C(=C/C=C/c2ccco2)SC1=S do in these assays?
UBC13 polyUb: 44; SENP6 block: -152; Apaf-1 inh: 37; SENP8 block-1: 22; SENP7 inh: -11; SENP8 block-2: -7

What do the screens show for `O=C(COC(=O)c1ccco1)NCc1ccc2c(c1)OCO2`?
UBC13 polyUb: 18; SENP6 block: 58*; Apaf-1 inh: -23; SENP8 block-1: 10; SENP7 inh: 5; SENP8 block-2: -3; SENP8 confirm: -4; SENP6 confirm: -6; SENP7 confirm: -8; Casp3 SENP sel: 2; Luc interf: -3

How did CC(=O)c1sc(NC(=O)c2cccc(C)c2)nc1C do in these assays?
UBC13 polyUb: -2; SENP6 block: 67*; Apaf-1 inh: 5; SENP8 block-1: -13; SENP7 inh: 63*; SENP8 block-2: 47; SENP8 confirm: 43; SENP6 confirm: 61*; SENP7 confirm: 88*; Casp3 SENP sel: 78*; Luc interf: 24

Results for Cc1ccsc1/C=N/Nc1nc(=O)[nH]nc1C ?
UBC13 polyUb: -16; SENP6 block: 91*; Apaf-1 inh: -5; SENP8 block-1: 12; SENP7 inh: 89*; SENP8 block-2: 80*; SENP8 confirm: 86*; SENP6 confirm: 87*; SENP7 confirm: 98*; Casp3 SENP sel: 96*; Luc interf: 71*

Results for Cc1ccc(SCc2cn3c(C)csc3n2)cc1 ?
UBC13 polyUb: 4; SENP6 block: 84*; Apaf-1 inh: -5; SENP8 block-1: 9; SENP7 inh: 85*; SENP8 block-2: 75*; SENP8 confirm: 80*; SENP6 confirm: 80*; SENP7 confirm: 96*; Casp3 SENP sel: 86*; Luc interf: 86*

Results for CN=c1scc(-c2cccs2)n1/N=C/c1ccc(O)c(O)c1O ?
UBC13 polyUb: -19; SENP6 block: 79*; Apaf-1 inh: 16; SENP8 block-1: 30; SENP7 inh: 57*; SENP8 block-2: 82*; SENP8 confirm: 95*; SENP6 confirm: 95*; SENP7 confirm: 99*; Casp3 SENP sel: 80*; Luc interf: 82*

How did C[C@@H]1CN([C@@H](C)CO)C(=O)c2cc(Br)cnc2O[C@H]1CN(C)C(=O)Cc1cccnc1 do in these assays?
SENP8 block-1: 0

What do the screens show for `CCOc1ccccc1C=C1CCc2ccccc2C1=O`?
SENP8 block-1: 16

What do the screens show for `Oc1cccc(-c2ccc3nccn3c2)c1`?
SENP8 block-1: -95

How did Cc1cccc(-c2nc(=S)c3c(o2)CCCC3)c1 do in these assays?
UBC13 polyUb: 2; SENP6 block: 62*; Apaf-1 inh: -11; SENP8 block-1: 5; SENP7 inh: 72*; SENP8 block-2: 52*; SENP8 confirm: 52*; SENP6 confirm: 49; SENP7 confirm: 76*; Casp3 SENP sel: 43; Luc interf: 51*
